For one molecule, Activity, Ratio Ki and Ki results are on record in ChEMBL document CHEMBL4184319, “Fluorescent-Labeled Selective Adenosine A2B Receptor Antagonist Enables Competition Binding Assay by Flow Cytometry” (J Med Chem, 2018).

Calls of active or inactive are those of the source. No cut-off for these calls is given here. Where only a bound is given, the exact number is not on record here.

Data set [1] can be described thus: Binding affinity to wild type CHO cell membranes at 100 nM after 15 mins by confocal microscopic method. The format is cell-based, Cricetulus griseus. The following applies: chinese hamster, 0.25 h, 0.1 µM. In a few lines:
(§1)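 Live CHO cells stably expressing human A2BAR (or wild-type CHO as control) grown on chambered coverslips to about 80 % confluency. Incubated with fluorescent ligand (100 nM) for 15 min at 37°C, alone or after 30 min pre-incubation with PSB-603 (100 nM) or DPCPX (1 µM). Confocal laser scanning imaging with identical settings across conditions. Three similar experiments.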

For data set [2], the target named is T1, Adenosine receptor A2b (Homo sapiens) (UniProt P29275).
T1 sequence (whole entry): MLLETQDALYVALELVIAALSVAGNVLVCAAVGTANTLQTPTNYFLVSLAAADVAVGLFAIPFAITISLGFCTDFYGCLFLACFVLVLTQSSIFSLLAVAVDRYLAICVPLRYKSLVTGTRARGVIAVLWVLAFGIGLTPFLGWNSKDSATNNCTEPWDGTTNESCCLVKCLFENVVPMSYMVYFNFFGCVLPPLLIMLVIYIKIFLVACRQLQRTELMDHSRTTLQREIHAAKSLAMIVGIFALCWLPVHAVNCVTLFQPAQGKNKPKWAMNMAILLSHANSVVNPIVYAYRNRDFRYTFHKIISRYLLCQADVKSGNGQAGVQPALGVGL
The data set is described as follows: Binding affinity to recombinant human adenosine A2B receptor expressed in CHO cell membranes at 100 nM after 15 mins in presence of PSB-603 by confocal microscopic method. The format is cell-based. In a few lines: as §1

The nature of data set [3]: Selectivity ratio of Ki for recombinant human adenosine A3 receptor expressed in CHO cell membranes to Ki for recombinant mouse adenosine A2B receptor expressed in CHO cell membranes. The format is cell-based.
Data set [4] addresses Adenosine receptor A2a (Rattus norvegicus, UniProt P30543). Briefly: Displacement of [3H]MSX-2 from adenosine A2A receptor in rat brain striatal membranes after 30 mins by liquid scintillation counting method. The class given is cell membranes, Striatum, Membrane. Put shortly:
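[³H]MSX-2 (1 nM) used with rat striatal or human A2A-HEK membranes, 30 min at rt. Membranes pre-incubated 10-15 min with ADA 0.12 IU/mL. DMSO 2.5 % final. GF/B filtration, then scintillation counting. Curves used 6-7 concentrations over 3 log units. At least three experiments, in duplicate (human) or triplicate (rat).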

The species named for data set [5] is Homo sapiens. The data set is described as follows: Selectivity ratio of Ki for recombinant human adenosine A2A receptor expressed in HEK cell membranes to Ki for recombinant human adenosine A2B receptor expressed in CHO cell membranes. The class given is cell-based.
The target in data set [6] is T2, Adenosine receptor A2b (Homo sapiens, UniProt P29275).
T2 sequence (P29275 whole entry): T1 sequence (whole entry)
The data set is described as follows: Displacement of [3H]PSB-603 from recombinant human adenosine A2B receptor expressed in CHO cell membranes after 75 mins by liquid scintillation counting method. In a few lines: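 [³H]PSB-603 (0.3 nM) used with CHO membranes expressing human, mouse or rat A2BAR, 75 min at rt. Membranes pre-incubated 10-15 min with ADA 0.12 IU/mL. Nonspecific binding defined with 10 µM DPCPX. DMSO 2.5 % final. Filtration on GF/B with ice-cold 50 mM Tris-HCl pH 7.4 containing 0.1 % BSA, then scintillation counting. Curves used 6-7 concentrations over 3 log units. At least three experiments.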
Background: Loss of bound radioactivity is the signal in a displacement assay; it reports binding, not function.

Data set [7] in a line: Selectivity ratio of Ki for recombinant human adenosine A2A receptor expressed in HEK cell membranes to Ki for recombinant mouse adenosine A2B receptor expressed in CHO cell membranes. The format is cell-based.
The nature of data set [8]: Selectivity ratio of Ki for recombinant human adenosine A1 receptor expressed in CHO cell membranes to Ki for recombinant rat adenosine A2B receptor expressed in CHO cell membranes. The class given is cell-based.
Data set [9] addresses T3, Adenosine receptor A1 (Homo sapiens, UniProt P30542).
T3 sequence (P30542 whole entry): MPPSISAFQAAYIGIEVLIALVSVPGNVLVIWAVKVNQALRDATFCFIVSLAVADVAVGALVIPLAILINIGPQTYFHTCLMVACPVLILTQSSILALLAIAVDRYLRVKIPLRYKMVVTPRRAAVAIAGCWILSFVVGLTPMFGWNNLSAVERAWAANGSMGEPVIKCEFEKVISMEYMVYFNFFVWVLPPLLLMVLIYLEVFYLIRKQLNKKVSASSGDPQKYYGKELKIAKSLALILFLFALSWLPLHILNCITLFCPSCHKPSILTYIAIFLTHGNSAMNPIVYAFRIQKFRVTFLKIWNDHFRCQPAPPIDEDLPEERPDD
Briefly: Displacement of [3H]CCPA from recombinant human adenosine A1 receptor expressed in CHO cell membranes after 90 mins by liquid scintillation counting method. Put shortly:
(§2)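 [³H]CCPA (1 nM) used with rat brain cortical or human A1-CHO membranes, 90 min at rt. Membranes pre-incubated 10-15 min with ADA 0.12 IU/mL. Nonspecific binding defined with 10 µM CADO. Compounds dissolved in DMSO, 2.5 % final. Filtration on GF/B filters with ice-cold Tris-HCl washes, then scintillation counting. Curves used 6-7 concentrations spanning 3 log units. At least three experiments, in duplicate (human) or triplicate (rat).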

Data set [10] addresses T4, Adenosine receptor A2b (Rattus norvegicus, UniProt P29276).
T4 sequence (P29276 whole entry): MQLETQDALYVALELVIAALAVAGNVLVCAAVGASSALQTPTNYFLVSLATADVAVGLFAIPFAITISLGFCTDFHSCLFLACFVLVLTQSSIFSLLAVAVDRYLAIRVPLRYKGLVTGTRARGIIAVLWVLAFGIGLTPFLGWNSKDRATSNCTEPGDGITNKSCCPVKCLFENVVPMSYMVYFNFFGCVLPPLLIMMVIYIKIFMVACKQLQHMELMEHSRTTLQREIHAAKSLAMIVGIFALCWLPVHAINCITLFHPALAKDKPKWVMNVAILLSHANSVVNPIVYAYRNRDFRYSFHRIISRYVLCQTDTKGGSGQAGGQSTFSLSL
Briefly: Displacement of [3H]PSB-603 from recombinant rat adenosine A2B receptor expressed in CHO cell membranes after 75 mins by liquid scintillation counting method. In a few lines: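 Membranes pre-incubated 10-15 min with ADA 0.12 IU/mL. DMSO 2.5 % final. Filtration on GF/B with ice-cold 50 mM Tris-HCl pH 7.4 containing 0.1 % BSA, then scintillation counting. Curves used 6-7 concentrations over 3 log units. At least three experiments.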

The target in data set [11] is T5, Adenosine receptor A1 (Rattus norvegicus, UniProt P25099).
T5 sequence (P25099 whole entry): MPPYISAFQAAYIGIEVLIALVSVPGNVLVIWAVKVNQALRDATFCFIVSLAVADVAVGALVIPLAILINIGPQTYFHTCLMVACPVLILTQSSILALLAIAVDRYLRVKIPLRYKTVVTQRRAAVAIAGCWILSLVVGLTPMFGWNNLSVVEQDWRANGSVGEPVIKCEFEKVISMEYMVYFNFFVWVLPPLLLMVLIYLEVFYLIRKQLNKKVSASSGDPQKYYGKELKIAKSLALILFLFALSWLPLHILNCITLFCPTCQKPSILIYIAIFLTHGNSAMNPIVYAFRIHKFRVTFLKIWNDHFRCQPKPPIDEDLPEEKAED
Briefly: Displacement of [3H]CCPA from adenosine A1 receptor in rat brain cortical membranes after 90 mins by liquid scintillation counting method. The class given is cell membranes. Put shortly: as §2

Sequence of Adenosine receptor A2a (P30543 whole entry): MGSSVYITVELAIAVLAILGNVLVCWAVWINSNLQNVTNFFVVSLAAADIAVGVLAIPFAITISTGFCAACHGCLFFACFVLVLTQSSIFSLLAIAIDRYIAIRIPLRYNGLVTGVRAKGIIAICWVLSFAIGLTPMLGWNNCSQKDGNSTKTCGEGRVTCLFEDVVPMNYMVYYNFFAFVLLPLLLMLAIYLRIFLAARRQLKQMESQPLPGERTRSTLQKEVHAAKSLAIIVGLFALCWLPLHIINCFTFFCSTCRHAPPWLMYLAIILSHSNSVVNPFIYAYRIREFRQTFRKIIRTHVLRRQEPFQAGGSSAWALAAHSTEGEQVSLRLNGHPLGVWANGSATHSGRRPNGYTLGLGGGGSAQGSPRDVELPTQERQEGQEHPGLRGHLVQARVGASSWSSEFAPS

Consider `CCCn1c(=O)[nH]c2nc(-c3ccc(OCC(=O)NCCC4=C5C(C)=CC(C)=[N+]5[B-](F)(F)n5c(C)cc(C)c54)cc3)[nH]c2c1=O`, for which the Activity result in data set [1] is “Not Active”. In addition, the result in data set [2] was inactive. Besides, the Ratio Ki in data set [3] is > 1000; in [5], > 150; in data set [7], > 1000; in data set [8], > 1000. The Ki (as a rule, a measure of affinity in units of concentration, obtained from inhibition or displacement) is > 10000 nM in data set [4]; 1.83 nM in data set [6]; ≥ 10000 nM in [9]; 0.18 nM in [10]; 422 nM in [11].
